Active and inactive are the calls of the source. No cut-off for these calls is given here.
Assays:
[1] = biological target: T1, GABA-A receptor; anion channel (Bos taurus) (UniProt P10063+P08220+P20237+P08219+P10064+P22300); assay: Inhibition of […] [3H]- Ro.15-1788 binding to benzodiazepine receptors in bovine brain membrane.; type: cell membranes
[2] = biological target: T1, GABA-A receptor; anion channel (Bos taurus); assay: Relative binding to GABA-A receptor in the presence and absence of GABA (GABA shift), Ki(-GABA)/Ki(+GABA); type: protein-complex assay
In short: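 Bovine brain membranes, frozen-thawed and washed in 50 mM Tris-citrate pH 7.4, used for displacement of radiolabeled antagonist [3H]Ro 15-1788. Ki reported as mean ± SEM of three determinations. GABA ratio taken as Ki without GABA divided by Ki with GABA.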

[3] = biological target: GABA-A receptor; anion channel; assay: Displacement of [3H]- Ro.15-1788 from GABA-A central Benzodiazepine receptor (BzR) of Bovine cerebral cortex membrane; type: tissue-based, Bos taurus
[4] = biological target: T1, GABA-A receptor; anion channel (Bos taurus); assay: (§1) Inhibition of [35S]-TBPS binding to GABA-A central Benzodiazepine Receptor of bovine cerebral cortex membranes; type: tissue-based; design: concentration or dose not given beside the values; conditions: concentration not given here
In short: (§2)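 [35S]TBPS binding run in the presence of GABA with compounds at 0.5 μM, on bovine brain membranes washed in Tris-citrate pH 7.4. […] Mean ± SE of three separate experiments.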

Mus musculus [5] = assay: Proconvulsant action measured as the dose required to induce convulsions in 50% of mice that had been previously given a subconvulsant dose of PTZ (40 mg/kg, sc); No effect at a hieghst dose of 250 mg/kg; type: functional, organism-based; design: dose 250 mg/kg
In short: (§3)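 Mice pretreated with a subconvulsant PTZ dose of 40 mg/kg sc. The dose inducing convulsions in 50% of animals was determined, with compounds tested up to 250 mg/kg. Values are means of at least three determinations, with ≤20% variation between experiments.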

Mus musculus [6] = assay: Dose required to antagonise the convulsant action of PTZ (80 mg/kg, sc) in 50% mice; No effect at a highest dose of 250 mg/kg; type: functional, organism-based; design: dose 250 mg/kg
Mus musculus [7] = assay: Antagonism of Diazepam (2.5 mg/kg, ip) anticonvulsant effect in mice treated with PTZ (80 mg/kg, sc), No effect to 250 mg/kg dose; type: functional, organism-based; design: dose 250 mg/kg
In short: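 Mice received diazepam 2.5 mg/kg ip plus convulsant PTZ 80 mg/kg sc. The dose of test compound that antagonizes the anticonvulsant effect of diazepam was determined, with a highest dose of 250 mg/kg. Values are means of at least three determinations.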

Mus musculus [8] = assay: Dose required to antagonise the convulsant action of PTZ (80 mg/kg, sc) in 50% mice; No effect at a highest dose of 30 mg/kg; type: functional, organism-based; design: dose 30 mg/kg
Mus musculus [9] = assay: Antagonism of Diazepam (2.5 mg/kg, ip) anticonvulsant effect in mice treated with PTZ (80 mg/kg, sc); type: functional
In short: (§4)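 Mice; anticonvulsant value is the dose protecting 50% of animals from convulsions caused by PTZ 80 mg/kg sc; diazepam antagonism measured as dose reversing the anticonvulsant effect of diazepam 2.5 mg/kg ip in mice given PTZ 80 mg/kg sc. Top test dose 250 mg/kg; means of at least three determinations (≤20% between-experiment difference).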

Mus musculus [10] = assay: Proconvulsant action measured as the dose required to induce convulsions in 50% of mice that had been previously given a subconvulsant dose of PTZ (40 mg/kg, sc); type: functional
In short: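 Proconvulsant test in mice pretreated with subconvulsant PTZ 40 mg/kg sc; value is the dose inducing convulsions in 50% of animals. Highest test dose 250 mg/kg; means of at least three determinations, ≤20% difference between experiments.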

[11] = biological target: T1, GABA-A receptor; anion channel (Bos taurus); assay: as §1; type: tissue-based; conditions: concentration not given here; in short: as §2
Mus musculus [12] = assay: Proconvulsant action measured as the dose required to induce convulsions in 50% of mice that had been previously given a subconvulsant dose of PTZ (40 mg/kg, sc); No effect at a highest dose of 250 mg/kg; type: functional, organism-based; design: dose 250 mg/kg; in short: as §3
Mus musculus [13] = assay: Dose required to antagonise the convulsant action of PTZ (80 mg/kg, sc) in 50% mice; No effect at a highest dose of 100 mg/kg; type: functional, organism-based; design: dose 100 mg/kg
Mus musculus [14] = assay: Proconvulsant action measured as the dose required to induce convulsions in 50% of mice that had been previously given a subconvulsant dose of PTZ (40 mg/kg, sc); No effect at a highest dose of 100 mg/kg; type: functional, organism-based; design: dose 100 mg/kg
Mus musculus [15] = assay: Dose required by the compound in vivo to antagonise the convulsant action of PTZ (80 mg/kg, sc) in 50 % mice; type: functional; in short: as §4

SMILES | inhibition [1] [%] | GABA ratio [2] | Ki [3] [nM] | inhibition [4] [%] | other results
Cc1nnc2nc3ccccc3n2c1O | 26 |  |  |  | 
Oc1c(-c2ccco2)nnc2nc3ccccc3n12 | 93 | 0.98 | 56 | 25 | 
Oc1ccc(-c2nnc3nc4ccccc4n3c2O)cc1 | 99 | 0.87 | 74 | 15 | 
COc1ccc(-c2nnc3nc4ccccc4n3c2O)cc1 | 89 | 1.25 | 44 | 5 | NE (Mus musculus [5]): inactive; NE (Mus musculus [6]): inactive; NE (Mus musculus [7]): inactive
Cn1c2ccccc2n2c(=O)c(-c3cccs3)nnc12 | 63 |  |  |  | 
COC(=O)c1cc2c(cn1)[nH]c1ccccc12 [BETA-CCM] |  |  |  |  | NE (Mus musculus [8]): inactive; Diazepam antagonism (Mus musculus [9]): 0.02; Proconvulsant action (Mus musculus [10]): 19.4
Cc1ccc(-c2nnc3nc4ccccc4n3c2O)s1 | 83 | 0.96 | 115 |  | 
Oc1c(-c2ccc(Cl)cc2)nnc2nc3ccccc3n12 | 34 |  |  |  | 
Oc1c(-c2cccs2)nnc2nc3ccccc3n12 | 99 | 0.97 | 13 |  | inhibition [11]: 28%; NE (Mus musculus [12]): inactive; NE (Mus musculus [6]): inactive; NE (Mus musculus [7]): inactive
CCOC(=O)c1ncn2c1CN(C)C(=O)c1cc(F)ccc1-2 [FLUMAZENIL] |  | 0.9 | 0.09 | 15 | NE (Mus musculus [13]): inactive; Diazepam antagonism (Mus musculus [9]): 0.3; NE (Mus musculus [14]): inactive
CN1C(=O)CN=C(c2ccccc2)c2cc(Cl)ccc21 [DIAZEPAM] |  |  |  |  | ED50 (Mus musculus [15]): 0.4 mg/kg
O=C1CN=C(c2ccccc2Cl)c2cc([N+](=O)[O-])ccc2N1 |  |  |  | 100 | 
Oc1cnnc2nc3ccccc3n12 | 11 |  |  |  | 
Cn1c2ccccc2n2c(=O)c(-c3ccccc3)nnc12 | 92 | 1.7 | 860 | 66 | ED50 (Mus musculus [15]): 60 mg/kg; NE (Mus musculus [12]): inactive; NE (Mus musculus [7]): inactive
Oc1ccc(-c2nnc3nc4ccccc4n3c2O)cc1O | 99 | 1.2 | 170 |  | 
Cn1c2ccccc2n2c(=O)c(-c3ccco3)nnc12 | 68 |  |  |  | 
Oc1c(-c2ccsc2)nnc2nc3ccccc3n12 | 85 | 1.2 | 107 |  | 
Cn1c2ccccc2n2c(=O)c(-c3ccc(Cl)cc3)nnc12 | 30 |  |  |  | 
COc1ccc(-c2nnc3n(C)c4ccccc4n3c2=O)cc1 | 53 |  |  |  | 
Oc1c(-c2ccccc2)nnc2nc3ccccc3n12 | 97 | 1.2 | 53 | 35 | NE (Mus musculus [12]): inactive; NE (Mus musculus [6]): inactive; NE (Mus musculus [7]): inactive
Cc1ccc(-c2nnc3nc4ccccc4n3c2O)cc1 | 56 |  |  |  | 
COc1ccc(-c2nnc3nc4ccccc4n3c2O)cc1OC | 17 |  |  |  | 

From ChEMBL document CHEMBL1133176, “3-Aryl-[1,2,4]triazino[4,3-a]benzimidazol-4(10H)-ones: tricyclic heteroaromatic derivatives as a new class of benzodiazepine receptor ligands” (J Med Chem, 2000)
